Source: PMC7104901 (Diabetes Technology & Therapeutics, 2020)

Assays:
Assay type in all cases: in vivo, human
[1] = tested on: subjects with type 1 diabetes; test: Euglycemic clamp pharmacodynamics; details: for Clamp stopped prematurely due to BG reaching threshold (≥200 mg/dL for 30 min): number of subjects after 0.3 U/kg single dose; for GIR-AUC0–12h treatment ratio, point estimate (90% CI): 0.3 U/kg single dose, euglycemic clamp
Outline: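 Randomized, double-blind, 3-period crossover in adult males with T1D; fasted single 0.3 U/kg subcutaneous dose after basal-insulin washout (≥48 h), glulisine stopped ≥10 min predose, BG stable ≥1 h without glucose. A Biostator tracked arterialized venous BG and GIR continuously for 12 h, calibrated every 30 min. Stopped early if BG exceeded 200 mg/dL without glucose for 30 min. Weight-standardized GIR-AUC0–12h given as ratio of geometric means (90% CI).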

[2] = Plasma insulin aspart pharmacokinetics after single subcutaneous dose; details: linear mixed effects model, 0.3 U/kg single dose
Outline: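 Adults with type 1 diabetes, off basal insulin ≥48 h and fasted overnight, clamped at blood glucose 100 mg/dL before subcutaneous dosing. Plasma was separated within 20 min and stored at −60 to −80°C. Samples were assayed by LC-MS/MS (100–8000 pg/mL, LLOQ 100 pg/mL) and censored at any rescue insulin. AUCs used the log-linear trapezoidal rule. Log-parameters were analysed by mixed model and back-transformed with 90% CI.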

[3] = tested on: subjects with type 1 diabetes; test: Safety and tolerability; details: single 0.3 U/kg dose
Outline: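 Adult males with T1D each got a fasted single subcutaneous 0.3 U/kg dose per period in a double-blind 3-period crossover under 12 h euglycemic clamp. Safety was assessed by 12-lead ECG, vital signs, routine laboratory tests, physical examination, adverse event reporting and injection-site reaction assessment. Treatment-emergent events were counted as subjects reporting per treatment.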

[4] = ratio of geometric means vs. NN-Asp-EU
[5] = ratio of geometric means vs. NN-Asp-US

Substance	Clamp stopped prematurely due to BG reaching threshold (≥200 mg/dL for 30 min) [1] [subjects]	INS-AUCinf treatment ratio, point estimate (90% CI) [2, 4]	INS-AUClast treatment ratio, point estimate (90% CI) [2, 4]	INS-Cmax treatment ratio, point estimate (90% CI) [2, 4]	GIR-AUC0–12h treatment ratio, point estimate (90% CI) [1, 4]	INS-AUCinf treatment ratio, point estimate (90% CI) [2, 5]	INS-AUClast treatment ratio, point estimate (90% CI) [2, 5]	INS-Cmax treatment ratio, point estimate (90% CI) [2, 5]	Tolerability [3]	GIR-AUC0–12h treatment ratio, point estimate (90% CI) [1, 5]
insulin aspart [NN-Asp-EU]	15	–	–	–	–	–	–	–	–	–
insulin aspart [NN-Asp-US]	18	1.00 (0.95–1.04)	1.00 (0.95–1.05)	1.04 (0.96–1.12)	0.97 (0.90–1.05)	–	–	–	–	–
insulin aspart [SAR-Asp]	17	0.92 (0.88–0.96)	0.93 (0.88–0.97)	0.97 (0.90–1.05)	0.96 (0.89–1.04)	0.92 (0.88–0.96)	0.93 (0.89–0.98)	0.93 (0.87–1.01)	well tolerated	0.99 (0.91–1.07)
